Screens from PubChem.
HNF4A DNA FP: change in binding of human HNF4 alpha to DNA. P41235. actives 0.3% (n = 360,000). HNF4a-FITC DNA binding, fluorescence polarization, 1 h. AID 1224865. activity change, % at 10 µM; in the data active means activity change above about 30%, passing the limit was not always enough
CSN inh: blocks human CSN-mediated cullin deneddylation | Q92905 | Purified CSN, SCF-Nedd8-OG deneddylation, fluorescence polarization | inhibition, % at 12.5 µM | actives 0.38% (n = 360,000) | AID 651999;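 active means pattern-corrected inhibition above about 35%, with an unprinted fluorescence ratio check between 0.5 and 1.5, limit read from the data, passing the limit was not always enough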;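 further: 0% = enzyme with substrate and 100% = substrate without enzyme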
Target sequence (Q92905 whole entry, looked up, one chain of several): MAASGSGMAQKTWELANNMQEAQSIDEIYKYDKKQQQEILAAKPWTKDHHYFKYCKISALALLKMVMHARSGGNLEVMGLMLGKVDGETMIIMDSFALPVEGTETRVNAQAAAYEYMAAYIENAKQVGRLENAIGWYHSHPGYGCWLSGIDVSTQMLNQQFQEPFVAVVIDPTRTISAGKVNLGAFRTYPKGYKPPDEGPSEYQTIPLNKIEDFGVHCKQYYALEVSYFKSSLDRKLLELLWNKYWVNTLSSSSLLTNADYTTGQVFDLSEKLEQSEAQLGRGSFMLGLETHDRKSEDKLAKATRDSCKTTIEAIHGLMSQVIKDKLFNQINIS
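test system = HEK293T-derived human Csn5 enzyme | amount = 0.24 nM Csn5 enzyme, final concentration | medium = Tris/NaCl/DTT buffer, pH 7.5 | schedule = 90 min reaction at room temperature | signal = FP | evaluation = inhibition of Csn5 cleavage, % | compound dosing = single dose of 12.5 µM compound with 0.25% DMSO | probe or stimulus = 10 nM SCFSkp2-Nedd8OG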
NR1D1 modulator: modulators of human Rev-erb alpha DNA binding | Rev-erbα–FITC-DNA binding, fluorescence polarization, 90 min | activity, % at 10 µM | actives 0.79% (n = 370,000) | AID 1259318;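 active means activity above about 14%, limit read from the data; passing the limit was not always enough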;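 further: 0% = DMSO wells with 35 nM protein and 100% = DMSO wells with 750 nM protein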
aDG glyco up: alpha-DG glycosylation activation | activation, % at 10 µM | Pro5-aDG cells, alpha-DG glycosylation AlphaScreen (IIH6); 0% Pro5, 100% B10-LARGE cell signal | actives 0.22% (n = 360,000);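 active means activation of at least 8% versus controls, or a plate z-score of at least 8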;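 further: Pro5 are CHO cells carrying HIG-tagged alpha-DG that lacks glycosylation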
aDG conf: confirmation of alpha dystroglycan glycosylation activators | shares compounds with aDG glyco up | actives 17% (n = 600) | activation, % at 10 µM (by protocol) | Pro5-aDG cells, alpha-DG glycosylation, IIH6 AlphaLISA; scaled to LARGE-overexpressing B10 cells as 100%;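 active means activation of at least 7% in one or more replicates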;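 further: cells exposed to compound for two days before detection; 0% = DMSO-treated Pro5 cells and 100% = DMSO-treated B10-LARGE cells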
Numbers without * were called inactive; nt = no result shown. Shown are actives, neighbours in structure and some others; about 1.5% of the full set was active somewhere.

SMILES | HNF4A DNA FP | CSN inh | NR1D1 modulator | aDG glyco up | aDG conf
Cc1cccc2nc(-c3cccc(NC(=O)c4ccc(Cl)cc4)c3)cn12 | 2.8 | 0.9 | 6.6 | 6.5* | 0.5
CCc1ccccc1NC(=O)CSc1nc2ccccc2nc1N1CCOCC1 | 3.4 | 3.4 | 14.6 | 12.9* | -0.9
O=C(c1cc(COc2c(F)cccc2F)on1)N1CCC(c2ccncc2)CC1 | 0.5 | -2.5 | -2.7 | 9.2* | -0.1
CN(C)c1nc(Oc2ccc(=O)n(C)n2)nc(N2CCOCC2)n1 | -1.6 | -1.1 | 1.6 | 6.9* | 0.2
CCCC(=O)c1ccc(N2CCN(C(=O)c3ccccc3Br)CC2)c(F)c1 | -0.9 | -2.3 | 0.6 | 5.2* | -0.2
FC(F)Oc1ccc(NC(=S)NC23CC4CC(CC(C4)C2)C3)cc1 | 4.2 | -0.9 | 1.4 | 2.0* | 0.3
COc1ccc(S[C@]2(C(=O)N3CCOCC3)CC(=O)N(c3ccccc3)[C@@H]2c2ccc(OC)cc2)cc1 | nt | nt | 0.7 | nt | nt
O=C(NC(=S)NCc1cccnc1)c1cc(Br)ccc1Cl | 2.8 | 1.1 | -3.3 | 3.5* | 0.9
CC(Oc1cccc(Cl)c1)C(=O)Nc1ccc(S(=O)(=O)N(C)C2CCN(C)CC2)cc1 (stereo not drawn) | 0.0 | 2.7 | -4.0 | 5.7* | 5.3*
COc1ccc(C(=O)NNC(=O)C(C)NC(=O)c2ccccc2NC(=O)c2ccco2)cc1 (stereo not drawn) | 0.9 | 0.7 | -2.7 | 0.0 | nt
CO/N=C(/C(=O)N[C@H]1C(=O)N2C(C(=O)OC(C)OC(C)=O)=C(COC(N)=O)CSC12)c1ccco1 (stereo partly drawn) | nt | nt | -5.1 | nt | nt
CCOC(=O)N1CCN(S(=O)(=O)c2ccc(C(=O)Nc3sc4c(c3C(N)=O)CCN(CC)C4)cc2)CC1 | -0.2 | 1.9 | 2.1 | 86.4* | 0.3
Cc1ccc(-c2ccc(CCC(=O)O)n2-c2ccc(O)cc2)cc1 | -1.5 | 0.6 | 5.1 | 0.0 | nt
COc1ccc(NC(=O)CN(C)S(=O)(=O)c2ccc(Cl)cc2)c([N+](=O)[O-])c1 | 4.9 | 10.7 | 3.0 | 0.0 | nt
C[C@H]1CN([C@@H](C)CO)C(=O)Cc2cc(NC(=O)CCC(F)(F)F)ccc2O[C@H]1CN(C)Cc1ccc(-c2ccccc2)cc1 | -2.4 | -0.5 | 3.6 | 5.7* | 0.4
Cc1ccc(S(=O)(=O)N(C)C)cc1NC(=O)C1CCCCN1S(=O)(=O)c1ccccc1 (stereo not drawn) | -0.2 | 3.9 | 0.8 | 2.9* | -0.7
CCOC(=O)[C@@]12CN(C(=O)OC(C)(C)C)CC=C1N(Cc1ccc(OC)cc1)C(=O)[C@H]2CC(=O)NCCc1ccccc1OC | nt | nt | -0.8 | nt | nt
O=C1[C@@H](CCc2ccccc2)[C@@H]2c3ccccc3C=NN2[C@@H]2c3ccccc3C=NN12 | nt | nt | 5.0 | nt | nt
CC(=O)c1c(C)[nH]c(C(=O)OCc2ccc(Br)cc2)c1C | 6.1 | -2.4 | 1.8 | 9.0* | 0.3
Cc1cccc2cc(C#N)c(N3CCN(C)CC3)nc12 | -2.3 | -2.6 | 10.1 | 0.0 | nt
COc1ccc(CC(=O)Nc2sc3c(c2C(N)=O)CCCC3)cc1OC | -5.0 | -2.1 | -3.6 | 0.2 | nt
O=C(COc1ccc2c3c(c(=O)oc2c1)CCCC3)NCc1cccnc1 | 5.8 | 0.6 | -1.2 | 7.0* | 0.4
O=C(/C=C/c1ccco1)Nc1ccc(-c2nc3ccccc3[nH]2)cc1 | 65.6* | 5.0 | -3.8 | 5.0* | -1.1
CN1/C(=C\C=O)C(C)(C)c2ccccc21 | 7.3 | -1.4 | 7.9 | 0.0 | nt
CCCC[C@H]1C2CC(OC(=O)Nc3cc(C)cc(C)c3)C(C2)[C@H]2CCCCN21 (stereo partly drawn) | nt | nt | 1.9 | nt | nt
SMILES | HNF4A DNA FP | CSN inh | NR1D1 modulator | aDG glyco up | aDG conf
COc1ccccc1Cc1c(-c2ccc(C#N)cc2)nc2c3ccccc3ccn12 | 3.9 | 0.9 | -1.9 | 8.9* | 3.0
Cc1ccc(C=Nn2c(-c3n[nH]c4c3CCC4)n[nH]c2=S)o1 | nt | nt | -1.7 | nt | nt
COC(=O)[C@H](CC(C)C)N(CCCc1cn(Cc2ccccc2)nn1)S(=O)(=O)c1ccccc1Br | nt | nt | -5.2 | nt | nt
CCN(CC)C(=O)NCc1c(C)cc(C)cc1C | 0.3 | 3.6 | nt | 46.8* | -0.6
O=C(CSc1nc2ccccc2s1)CSc1nc2ccccc2s1 | -0.3 | 9.4 | -1.8 | 6.8* | -1.0
Cc1cc(C)n2c(NC3CCCCC3)c(-c3ccc(F)cc3)nc2n1 | 3.8 | 10.0 | -2.3 | -0.1 | nt
COc1cc(NC(=S)N2CCN(S(=O)(=O)c3ccc(F)cc3)CC2)cc(OC)c1 | 3.6 | 0.8 | 2.5 | 13.7* | 1.4
CCC1CCCCN1CCCNC(=O)c1cn(CC)c2ccc(S(=O)(=O)N3CCc4ccccc4C3)cc2c1=O (stereo not drawn) | 1.1 | 4.3 | 3.8 | 9.1* | 0.3
Cc1c(O)cc2c(c1O)C(=O)CC(c1ccc(O)cc1)O2 (stereo not drawn) | 9.9 | 3.5 | -7.5 | 4.7* | -0.6
Cc1c(C)c2cc3c(C)coc3cc2oc1=O | -2.0 | -2.6 | 5.4 | -0.1 | nt
N[C@@H](CSCC(=O)O)C(=O)O | nt | nt | 2.6 | nt | nt
CCc1cc(C(=O)c2ccc(C)cc2)c(NC(=O)CCl)s1 | 1.8 | 2.7 | -0.1 | 10.1* | -0.7
CCCOc1ccc(-c2cc(C(F)(F)F)c(C#N)c(SCC(=O)O)n2)cc1 | 2.6 | -3.3 | -3.3 | -0.1 | nt
Cn1c(Br)nc2c1c(=O)n(Cc1ccccc1)c(=O)n2C | 1.1 | 3.6 | -7.1 | 2.4* | 0.7
COC(=O)[C@]12C=CCN1[C@@H](c1ccc(OC)c(OC)c1)c1c(c3ccccc3n1S(=O)(=O)c1ccc(C)cc1)C2 | nt | nt | -1.9 | nt | nt
O=C(CSc1nnc(-c2cccnc2)n1Cc1ccco1)Nc1ccc(F)cc1Cl | nt | nt | -7.2 | nt | nt
CCCCNC(=O)c1cc2nc(-c3ccc(OC)cc3)cc(C(F)(F)F)n2n1 | 2.1 | -0.9 | -3.6 | 0.5 | nt
CS(=O)(=O)c1ccc(Nc2nc(C(N)Cc3ccc(Cl)cc3)cs2)cc1 (stereo not drawn) | 1.2 | -2.5 | -2.7 | 24.4* | 11.1*
CC(=O)NC(Cc1ccc(O)cc1)C(=O)O (stereo not drawn) | nt | nt | 3.8 | nt | nt
Cc1cccc(C)c1OCc1cc(C(=O)N2CCC(c3ccncc3)CC2)no1 | 3.0 | 6.4 | 0.4 | 6.2* | 0.7
O=C(Nc1nnc(S(=O)(=O)N2CCOCC2)s1)c1ccc(F)cc1 | 1.6 | 3.7 | -1.6 | 8.7* | -0.6
CC(C)c1cc(-c2cc(-c3ccc(Cl)cc3)on2)nc(NC2CCCC2)n1 | -5.7 | -3.2 | -1.0 | 5.7* | 1.3
Cc1cc(C)n(CCNC(=O)[C@H]2O[C@@H](n3ccc(=O)[nH]c3=O)[C@H](O)[C@@H]2O)n1 | 0.4 | 1.2 | 0.2 | 21.2* | 0.5
COC(=O)[C@H](CC(C)C)N(CCc1cn(Cc2ccccc2)nn1)S(=O)(=O)c1ccccc1Br | nt | nt | 1.9 | nt | nt
Cc1ccc(NC(=O)c2ccc([N+](=O)[O-])s2)cc1S(=O)(=O)N1CCOCC1 | 4.4 | -5.3 | -2.4 | 9.0* | 6.1*
O=C(COc1ccc(Cl)cc1)Nc1cccc(-c2ccc3nncn3n2)c1 | 1.7 | 2.4 | -3.0 | 3.5* | -0.1
